Screening data (PubChem BioAssay)
IDH1 mut inh: IDH1 R132H (human) inhibition | inhibition, % at 10 µM | 0.18% of 70,000 active | O75874 | IDH1 R132H reductase, diaphorase/resazurin fluorescence, 60 min | AID 624101; in the data active = inhibition above about 34%; inconclusive = no clear call, values can overlap the other calls; inactive = below about 11%
Target sequence (O75874 whole entry R132H): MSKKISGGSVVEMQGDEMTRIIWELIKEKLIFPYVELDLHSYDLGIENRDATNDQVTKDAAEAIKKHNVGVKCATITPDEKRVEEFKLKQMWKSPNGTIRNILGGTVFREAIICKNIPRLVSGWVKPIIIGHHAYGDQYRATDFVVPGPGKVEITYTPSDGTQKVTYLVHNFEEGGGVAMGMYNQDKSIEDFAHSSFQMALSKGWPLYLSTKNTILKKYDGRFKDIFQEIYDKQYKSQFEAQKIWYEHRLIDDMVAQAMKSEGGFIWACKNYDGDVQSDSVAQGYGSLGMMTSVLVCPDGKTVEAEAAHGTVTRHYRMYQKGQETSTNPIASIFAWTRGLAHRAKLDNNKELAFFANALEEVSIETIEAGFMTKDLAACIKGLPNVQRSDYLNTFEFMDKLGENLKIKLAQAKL
T cruzi growth-1: inhibitors of T. cruzi proliferation. T. cruzi beta-gal in NIH3T3, GalScreen luminescence, 90 h. inhibition, % at 8.34 µM. 5.9% of 77,000 active. AID 624255;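 active = mean inhibition above about 93%, with at least 55% of replicates each passing it, limit read from the data, passing the limit was not always enough; inconclusive = only one of those two conditions holds; inactive = neither condition holds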
GASC1 inh: blocks human GASC-1 (KDM4C) demethylase activity; Q9H3R0; GST-KDM4C 2-372, H3K9me3 peptide, LANCE TR-FRET; inhibition, % at 12.5 µM; 0.15% of 96,000 active;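 active = mean replicate inhibition above about 25%, with at least 55% of replicates also reaching it, limit read from the data, passing the limit was not always enough; inconclusive = only one of those two conditions met; inactive = neither condition met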
Target sequence (Q9H3R0 2-372 limits assumed): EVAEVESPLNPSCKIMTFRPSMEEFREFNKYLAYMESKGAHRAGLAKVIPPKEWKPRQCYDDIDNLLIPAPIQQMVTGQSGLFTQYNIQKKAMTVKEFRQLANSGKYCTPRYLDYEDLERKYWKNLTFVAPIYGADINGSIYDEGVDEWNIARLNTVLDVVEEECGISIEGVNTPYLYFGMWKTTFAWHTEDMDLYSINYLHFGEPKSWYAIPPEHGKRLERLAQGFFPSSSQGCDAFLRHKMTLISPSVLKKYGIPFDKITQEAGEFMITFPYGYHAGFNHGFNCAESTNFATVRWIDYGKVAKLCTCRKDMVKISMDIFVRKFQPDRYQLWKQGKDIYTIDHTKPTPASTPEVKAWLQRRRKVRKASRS
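Test system – GST-tagged GASC-1 (JMJD2C) catalytic fragment, aa 2-372 · Medium – HEPES buffer, pH 7.5, plus ascorbate · Reagent – H3K9me3 peptide with Fe(II)/2OG · Compound – one test concentration per compound · Timing – 30 min reaction, 60 min detection, RT · Technique – TR-FRET with Eu antibody and ULight streptavidin, EDTA stop · Read-out basis – inhibition from TR-FRET ratio decrease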
T cruzi growth-2: Trypanosoma cruzi proliferation inhibition; shares compounds with T cruzi growth-1; T. cruzi beta-gal in NIH3T3, GalScreen luminescence, 90 h; inhibition, % at 8.35 µM; 72% of 5,600 active; AID 651739;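 active = mean replicate inhibition above about 95% and at least 55% of replicates individually reaching it, limit read from the data; inconclusive = only one of the two criteria is met; inactive = neither criterion is met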
T cruzi growth-3: Trypanosoma cruzi proliferation inhibition; T. cruzi beta-gal in NIH3T3, GalScreen luminescence, 90 h; shares compounds with T cruzi growth-1; inhibition, % at 2.09 µM; 21% of 5,600 active;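 active = mean inhibition above about 95%, with at least 55% of replicates also reaching it, limit read from the data; inconclusive = meets just one of the two conditions; inactive = meets neither condition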
NIH3T3 tox: cytotoxicity in mouse NIH/3T3 fibroblasts; shares compounds with T cruzi growth-1; 14% of 5,600 active; cytotoxicity (signal decrease), % at 8.35 µM; NIH/3T3 viability, CellTiter-Glo ATP luminescence, 90 h; AID 651742;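 active = mean signal decrease across replicates above about 35% based on untreated-well scatter, with enough replicates individually passing, limit read from the data; inconclusive = no rule stated though some were filed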
3T3 cytotox 2: kills mouse NIH/3T3 fibroblasts; 56% of 5,600 active; NIH/3T3 viability, CellTiter-Glo ATP luminescence, 90 h; inhibition, % at 24.9 µM; AID 651744; shares compounds with T cruzi growth-1;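 active = mean loss of cell viability signal at or above a set limit, and enough replicates individually reaching it; inconclusive = meets only the mean limit or only the replicate share; inactive = meets neither condition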
Large screens that a line does not name were inactive (follow-up assays come after a bar, where shown). Only a selection was taken, and hits are over-represented in it overall.

C[C@@H]1CN([C@H](C)CO)S(=O)(=O)c2ccc(-c3ccccc3)cc2O[C@H]1CN(C)Cc1ccccc1	none
COc1ccc(NC(=O)Nc2ccc3c(c2)C(=O)N([C@H](C)CO)C[C@@H](C)[C@H](CN(C)S(=O)(=O)c2cccs2)OCCCC[C@@H](C)O3)cc1	T cruzi growth-1 108 (no result: IDH1 mut inh) | T cruzi growth-2 108 | T cruzi growth-3 inactive | NIH3T3 tox inactive | 3T3 cytotox 2 inactive
C[C@H](CO)N1C[C@H](C)[C@H](CN(C)C(=O)Cc2ccncc2)Oc2cc(C3=CCCCC3)ccc2S1(=O)=O	IDH1 mut inh inconclusive
OC[C@H]1[C@@H](c2ccc(C#Cc3cccnc3)cc2)[C@@H]2CN(Cc3ccccc3F)CCCCN12	T cruzi growth-1 111 (no result: IDH1 mut inh) | T cruzi growth-2 96 | T cruzi growth-3 inconclusive | NIH3T3 tox 36 | 3T3 cytotox 2 104
C[C@@H]1CCCCO[C@@H](CN(C)S(=O)(=O)c2ccccc2)[C@@H](C)CN([C@H](C)CO)C(=O)c2cc(NS(=O)(=O)c3ccc(F)cc3)ccc2O1	none (no result: GASC1 inh)
C[C@@H]1CCCCO[C@H](CN(C)S(=O)(=O)c2ccc(Cl)cc2)[C@@H](C)CN([C@@H](C)CO)C(=O)c2cc(NC(=O)C3CCCCC3)ccc2O1	T cruzi growth-1 108 | T cruzi growth-2 112 | T cruzi growth-3 inconclusive | NIH3T3 tox inactive | 3T3 cytotox 2 inactive
COc1cccc(OC)c1C(=O)Nc1cccc(-c2nc3ncccc3o2)c1	none (no result: T cruzi growth-1, GASC1 inh)
C[C@@H](O)C#Cc1ccc([C@H]2[C@@H](CO)N3CCCCN(C(=O)Nc4ccccc4)C[C@H]23)cc1	none (no result: IDH1 mut inh)
C[C@@H]1CN([C@@H](C)CO)C(=O)c2cc(NS(=O)(=O)c3ccc(Cl)cc3)ccc2O[C@@H](C)CCCCO[C@H]1CN(C)C(=O)C1CCCCC1	none (no result: IDH1 mut inh)
O=C(CSc1n[nH]c(-c2ccccc2Cl)n1)Nc1ccccc1F	none (no result: T cruzi growth-1, GASC1 inh)
O=C(C[C@@H]1CC[C@@H]2[C@H](COC[C@H](O)CN2Cc2nccs2)O1)N1CCC(Cc2ccccc2)CC1	none (no result: IDH1 mut inh)
CO[C@@H]1CN(C)C(=O)c2cc(NC(=O)c3ccccc3F)ccc2OC[C@@H](C)N(C(=O)c2ccccc2F)C[C@H]1C	T cruzi growth-1 inconclusive | T cruzi growth-2 inactive | T cruzi growth-3 inactive | NIH3T3 tox inactive | 3T3 cytotox 2 inactive
CSc1nc2sc3c(c2c2nnc(SCC(=O)Nc4ccccc4)n12)CCC3	none (no result: T cruzi growth-1, GASC1 inh)
C[C@@H]1CN([C@H](C)CO)C(=O)c2cc(NC(=O)Nc3ccc4c(c3)OCO4)ccc2O[C@@H](C)CCCCO[C@H]1CN(C)S(=O)(=O)c1ccc(Cl)cc1	T cruzi growth-1 101 | T cruzi growth-2 108 | T cruzi growth-3 inactive | NIH3T3 tox inactive | 3T3 cytotox 2 inactive
Cc1oc(S(=O)(=O)N2CCOCC2)cc1-c1nc(-c2ccc(C(C)(C)C)cc2)no1	none (no result: T cruzi growth-1, GASC1 inh)
N#C/C(=C\c1ccc(C2=CCOc3ccccc32)s1)S(=O)(=O)c1ccccc1	none (no result: T cruzi growth-1, GASC1 inh)
Cn1c(SCC(=O)Nc2ccccc2Cl)nnc1-c1cccc([N+](=O)[O-])c1	none (no result: T cruzi growth-1, GASC1 inh)
CCCn1c(=O)cc(N)n(-c2ccc(Cl)cc2)c1=O	none (no result: T cruzi growth-1, GASC1 inh)
O=C(c1ccccc1F)N1CC[C@H]2[C@H](CO)Nc3ccc(-c4ccc(F)cc4)cc3[C@H]21	T cruzi growth-1 98.5 (no result: IDH1 mut inh) | T cruzi growth-2 101.1 | T cruzi growth-3 99.4 | NIH3T3 tox inactive | 3T3 cytotox 2 95.0
COC(=O)c1c(-c2cccc(C)c2)csc1NC(=O)c1ccccc1[N+](=O)[O-]	none (no result: T cruzi growth-1, GASC1 inh)
Cc1c(Cl)cccc1NC(=O)CCC(=O)O	none (no result: T cruzi growth-1, GASC1 inh)
CO[C@@H](CN(C)S(=O)(=O)c1ccc(Cl)cc1)[C@H](C)CN([C@H](C)CO)S(=O)(=O)c1cccc(Cl)c1	none
O=C(C[C@H]1CC[C@H]2[C@@H](COC[C@@H](O)CN2C(=O)Nc2cccc(Cl)c2)O1)N1CCCCC1	none (no result: IDH1 mut inh)
COc1ccc(S(=O)(=O)N(C)C[C@@H]2Oc3ccc(NC(=O)Nc4ccc(C(F)(F)F)cc4)cc3C(=O)N([C@@H](C)CO)C[C@@H]2C)cc1	T cruzi growth-1 inconclusive | T cruzi growth-2 102 | T cruzi growth-3 inactive | NIH3T3 tox inconclusive | 3T3 cytotox 2 46
CS(=O)(=O)N(CC(=O)NC1CCCCC1)c1cc(Cl)c(Cl)cc1Cl	none (no result: T cruzi growth-1, GASC1 inh)
C[C@@H]1CN([C@H](C)CO)C(=O)c2cccc(NC(=O)c3nc4ccccc4s3)c2O[C@H]1CN(C)Cc1ccc(C(=O)Nc2ccccc2N)cc1	T cruzi growth-1 104 (no result: IDH1 mut inh) | T cruzi growth-2 108 | T cruzi growth-3 inactive | NIH3T3 tox inactive | 3T3 cytotox 2 33
O=C(NCC[C@H]1CC[C@H](NS(=O)(=O)c2cccc(Cl)c2)[C@@H](CO)O1)c1cnccn1	T cruzi growth-1 144 | T cruzi growth-2 inactive | T cruzi growth-3 inactive | NIH3T3 tox inactive | 3T3 cytotox 2 inactive
C[C@H](CO)N1C[C@H](C)[C@@H](CN(C)S(=O)(=O)c2ccc(F)cc2)OCCCC[C@H](C)Oc2ccc(NC(=O)C3CCCCC3)cc2C1=O	none
C[C@@H]1CCCCO[C@H](CN(C)S(=O)(=O)c2ccc(F)cc2)[C@@H](C)CN([C@H](C)CO)C(=O)c2cc(NS(=O)(=O)c3ccc(F)cc3)ccc2O1	none
O=C(C[C@H]1CC[C@H]2[C@@H](COC[C@@H](O)CN2Cc2cccc(-c3ccncc3)c2)O1)N1CCCCC1	T cruzi growth-1 109 (no result: IDH1 mut inh) | T cruzi growth-2 inactive | T cruzi growth-3 inactive | NIH3T3 tox inactive | 3T3 cytotox 2 inactive
COc1ccccc1CC(=O)Nc1ccccc1C(=O)NC(C)(C)C	none (no result: T cruzi growth-1, GASC1 inh)
O=S(=O)(c1cccs1)N1CCCCN2[C@H](CO)[C@@H](c3ccc(Br)cc3)[C@@H]2C1	none (no result: IDH1 mut inh)
C[C@@H]1CN([C@@H](C)CO)S(=O)(=O)c2ccc(C#CCN(C)C)cc2O[C@@H]1CN(C)Cc1ccncc1	none
C[C@@H]1CN([C@@H](C)CO)C(=O)c2cccc(NC(=O)Nc3ccc(F)cc3)c2O[C@H]1CN(C)Cc1ccc(Oc2ccccc2)cc1	T cruzi growth-1 inconclusive | T cruzi growth-2 96.1 | T cruzi growth-3 inactive | NIH3T3 tox inactive | 3T3 cytotox 2 54.7
C[C@@H]1CCCCO[C@H](CN(C)CC2CCCCC2)[C@@H](C)CN([C@H](C)CO)C(=O)c2cc(NC(=O)Nc3ccc(C(F)(F)F)cc3)ccc2O1	none
Cc1ccc(S(=O)(=O)N(C)C[C@H]2OCCCC[C@@H](C)Oc3ccc(NC(=O)Nc4ccc(C(F)(F)F)cc4)cc3C(=O)N([C@@H](C)CO)C[C@@H]2C)cc1	none (no result: IDH1 mut inh, T cruzi growth-1)
CC(=O)/C=C/C1(O)C(C)CCC2C(C)(C)CCCC21C (configuration not stated)	none (no result: T cruzi growth-1, GASC1 inh)
